Test [1] can be described thus: Inhibition of capsid in HBV infected in human HepG.2.2.15 cells assessed as reduction of HBV DNA incubated for 5 days by quantitative PCR analysis.
Test [2] has as its target Capsid protein (Hepatitis B virus, UniProt Q03732). The test can be described thus: Inhibition of capsid in HBV infected in human HepG.2.2.15 cells assessed as reduction of HBV DNA incubated for 5 days by quantitative PCR analysis. Summed up:
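HepG2.2.15 cells (HepG2-derived, stably carrying the HBV genome; kept in DMEM-F12 with 10% FBS, penicillin/streptomycin, 0.5 mg/mL G418) seeded at 3 × 10^4 cells/well and incubated overnight at 37 °C. Compounds were serially half-log diluted in DMSO and added in medium at 0.5% final DMSO. HBV DNA was extracted and quantified by qPCR.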

In BindingDB's records for doi:10.1021/acs.jmedchem.9b01421 (2019) one finds EC50 data, which are given here for 20 molecules.

Sequence of Capsid protein (Q03732 whole entry): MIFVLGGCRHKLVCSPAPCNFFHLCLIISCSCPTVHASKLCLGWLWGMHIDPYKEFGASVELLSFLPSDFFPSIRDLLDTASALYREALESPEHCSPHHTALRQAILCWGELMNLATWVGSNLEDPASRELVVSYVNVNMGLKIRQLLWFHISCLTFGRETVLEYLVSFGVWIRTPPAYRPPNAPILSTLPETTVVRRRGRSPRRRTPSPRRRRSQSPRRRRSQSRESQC

`CCOC(=O)C1=C(CN2CCOC[C@H]2C(=O)O)NC(c2nccs2)=N[C@H]1c1ccc(F)cc1Cl`: the EC50 in test [1] stood at 2 nM.
Still for that read-out and setting: next, `COC(=O)C1=C(CN2CCOC[C@H]2C(=O)O)NC(c2nccs2)=N[C@H]1c1ccc(Cl)c(F)c1`: 10 nM; `CCOC(=O)C1=C(CN2CCOC[C@H]2C(=O)O)NC(c2nccs2)=N[C@H]1c1ccc(F)c(C#N)c1`: over 1000 nM.
In the case of `COC(=O)C1=C(CN2CC(F)(F)C[C@H]2C(=O)O)NC(c2nccs2)=N[C@H]1c1ccc(F)cc1Cl`, in test [2], the concentration giving a half-maximal response (EC50) came out at 3 nM.
As for `CCOC(=O)C1=C(CN2CCOC[C@H]2C(=O)O)NC(c2nccs2)=N[C@H]1c1ccc(C)c(F)c1`, the EC50 in test [2] was 5 nM.
Same read-out and setting: next, `CCOC(=O)C1=C(CN2CCOC[C@H]2C(=O)O)NC(c2nccs2)=N[C@H]1c1ccc(F)cc1F`: 14 nM.
As to `CCOC(=O)C1=C(CN2CCOC[C@H]2C(=O)O)NC(c2nccs2)=N[C@H]1c1ccc(F)c(Br)c1`, the EC50 in test [1] is over 1000 nM.
Take `CCOC(=O)C1=C(CN2CCOC[C@H]2C(=O)O)NC(c2nccs2)=N[C@H]1c1ccc(F)cc1`: the concentration for a half-maximal effect (EC50) in test [2] was 15 nM.
As for `CCOC(=O)C1=C(CN2CC(F)(F)C[C@H]2C(=O)O)NC(c2nccs2)=N[C@H]1c1ccc(F)cc1Cl`, in test [2], the half-maximal effective concentration (EC50) was determined as 10 nM.
Still for that read-out and setting: next, `COC(=O)C1=C(CN2CCOC[C@H]2C(=O)O)NC(c2nccs2)=N[C@H]1c1ccc(Br)c(F)c1`: 10 nM.
Regarding `COC(=O)C1=C(CN2CCOC[C@H]2C(=O)O)NC(c2nccs2)=N[C@H]1c1ccc(F)c(F)c1`, in test [1], the EC50 came to 46 nM.
For the molecule `CCOC(=O)C1=C(CN2CCOC[C@H]2C(=O)O)NC(c2nccs2)=N[C@H]1c1ccc(F)c(F)c1`, the EC50 in test [1] was found to be 11 nM.
Still for that read-out and setting: in the case of `CCOC(=O)C1=C(CN2CCOC[C@H]2C(=O)O)NC(c2nccs2)=N[C@H]1c1ccc(Br)c(F)c1` it was 3 nM; in that of `COC(=O)C1=C(CN2CCOC[C@H]2C(=O)O)NC(c2nccs2)=N[C@H]1c1ccc(C)c(F)c1`, 28 nM.
With `CCOC(=O)C1=C(CN2CCOC[C@H]2C(=O)O)NC(c2nccs2)=N[C@H]1c1cccc(F)c1`, in test [2], the EC50 was 15 nM.
Take `CCOC(=O)C1=C(CN2CCOC[C@H]2C(=O)O)NC(c2nccs2)=N[C@H]1c1ccc(F)c(Cl)c1`: in test [1], the EC50 was over 1000 nM.
Take `CCOC(=O)C1=C(CN2CCOC[C@H]2C(=O)O)NC(c2nccs2)=N[C@H]1c1ccc(F)c(F)c1F`: the concentration giving a half-maximal response (EC50) in test [2] worked out at 5 nM.
Turning to `CCOC(=O)C1=C(CN2CCOC[C@H]2C(=O)O)NC(c2nccs2)=N[C@H]1c1cc(F)c(F)c(F)c1`, the EC50 in test [2] was 18 nM.
As for `CCOC(=O)C1=C(CN2CCOC[C@H]2C(=O)O)NC(c2nccs2)=N[C@H]1c1ccc(Cl)c(F)c1`, in test [2], the EC50 is 2 nM.
Same read-out and setting: in the case of `COC(=O)C1=C(CN2CC(F)(F)C[C@H]2C(=O)O)NC(c2nccs2)=N[C@H]1c1ccc(F)c(F)c1` it was 22 nM.
